This is an account of results in ChEMBL document CHEMBL1287650, “Structural modification of a specific antimicrobial lead against Helicobacter pylori discovered from traditional Chinese medicine and a structure-activity relationship study” (2010).

Converted amounts (≈) assume the structure as drawn.

The term MIC denotes the smallest concentration in the dilution series that meets the test's criterion for growth inhibition.

Holding throughout (type): functional
The subject of one assay is Helicobacter pylori. Briefly: Antibacterial activity against Helicobacter pylori SS1 assessed as inhibition of visible growth after 96 hrs by agar dilution method. The settings on record: SS1, 96 h. An outline of the steps: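 Agar dilution on Columbia Blood Agar Base with 7% defibrinated sheep blood; compounds dissolved in minimal DMSO, two-fold serial dilutions mixed into medium. Inoculum: cells in saline at 10⁸ CFU/mL. Incubated 37 °C, 96 h, 5% O₂/10% CO₂/85% N₂. DMSO-only blank and metronidazole positive control run alongside. MIC = lowest concentration completely inhibiting visible growth.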
(In agar dilution the substance is mixed into plates at graded concentrations.)

The test system of assay [1] is Staphylococcus epidermidis. Briefly: Antibacterial activity against Staphylococcus epidermidis ATCC 12228 after 18 hrs. The settings on record: ATCC 12228, 18 h.
The subject of a further assay is Nannizzia gypsea. Put plainly: Antifungal activity against Microsporum gypseum after 48 hrs. An outline of the steps: (§1)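 Fungi grown in Sabouraud dextrose broth at 37 °C for 48 h with compounds and positive control dissolved in DMSO; DMSO-only cultures served as blank controls.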
A further assay concerns Staphylococcus aureus. Put plainly: Antibacterial activity against Staphylococcus aureus ATCC 25923 after 18 hrs. The following applies: ATCC 25923, 18 h.
Another assay concerns Trichophyton rubrum. Briefly: Antifungal activity against Trichophyton rubrum after 48 hrs. An outline of the steps: as §1
A further assay has as its system Micrococcus luteus. Put plainly: Antibacterial activity against Micrococcus luteus ATCC 9341 after 18 hrs. The settings on record: ATCC 9341, 18 h.
The test system of the next assay is Escherichia coli. Put plainly: Antibacterial activity against Escherichia coli ATCC 25922 after 18 hrs. The settings on record: ATCC 25922, 18 h.
Assay [2] in a line: Antifungal activity against Saccharomyces sake after 48 hrs. The settings on record: Saccharomyces sp. Summed up: as §1
Another assay relates to Shigella flexneri. Put plainly: Antibacterial activity against Shigella flexneri F2a after 18 hrs.
For a further assay, the system named is Bacillus subtilis. Put plainly: Antibacterial activity against Bacillus subtilis CMCC 63501 after 18 hrs. The settings on record: CMCC 63501, 18 h.
The test system of another assay is Candida albicans. Put plainly: Antifungal activity against Candida albicans ATCC 1600 after 48 hrs. The settings on record: ATCC 1600, 48 h. Summed up:
as §1

Another assay concerns Pseudomonas aeruginosa. Briefly: Antibacterial activity against Pseudomonas aeruginosa ATCC 14502 after 18 hrs. The settings on record: ATCC 14502, 18 h.

For the molecule `CC(=O)OCc1cc(=O)oc2cc3occc3cc12`, the minimum inhibitory concentration (MIC) with Helicobacter pylori worked out at 1.56 µg/mL (≈ 6.04 µM).
Still for that read-out and setting: under `CCOCc1c2ccoc2c(OC)c2oc(=O)ccc12` stands more than 50 µg/mL; under `CC(=O)Oc1c2occc2c([N+](=O)[O-])c2ccc(=O)oc12`, 25 µg/mL (≈ 86.4 µM).
Still for that read-out and setting: under `COc1c2occc2c(Cl)c2ccc(=O)oc12` stands more than 50 µg/mL.
For `CCN(CC)Cc1cc2cc3ccc(=O)oc3cc2o1`, the minimal inhibitory concentration (MIC) in the assay with Helicobacter pylori was more than 50 µg/mL.
For `COc1c2occc2cc2ccc(=O)oc12` [METHOXSALEN], the minimum inhibitory concentration (MIC) in the assay on Helicobacter pylori turned out to be 25 µg/mL (≈ 116 µM).
As to `CCCCOCc1c2ccoc2c(OC)c2oc(=O)ccc12`, the minimal inhibitory concentration (MIC) with Helicobacter pylori came out at 50 µg/mL (≈ 165 µM).
For the molecule `Cc1cc(=O)oc2cc3occc3cc12`, the MIC in assay [1] is more than 64 µg/mL; with Nannizzia gypsea, more than 64 µg/mL; against Staphylococcus aureus, more than 64 µg/mL; in the assay on Helicobacter pylori, 0.39 µg/mL (≈ 1.95 µM); against Trichophyton rubrum, more than 64 µg/mL; in the assay with Micrococcus luteus, more than 64 µg/mL. The minimum inhibitory concentration (MIC) (in the assay on Escherichia coli; in assay [2]; with Shigella flexneri; with Bacillus subtilis; against Candida albicans; in the assay with Pseudomonas aeruginosa) was more than 64 µg/mL each time.
On to `COc1c2occc2c(S(=O)(=O)Oc2ccccc2)c2ccc(=O)oc12`, for which the MIC with Helicobacter pylori was more than 50 µg/mL.
Take `Cc1c2ccoc2cc2oc(=O)ccc12`: the MIC in the assay with Helicobacter pylori stood at 12.5 µg/mL (≈ 62.4 µM).
The same measure, in the same setting: in the case of `CCOc1c2occc2cc2ccc(=O)oc12` it was more than 50 µg/mL; in that of `O=c1ccc2cc3cc([N+](=O)[O-])oc3cc2o1`, 3.12 µg/mL (≈ 13.5 µM); in that of `CCOCc1cc2cc3ccc(=O)oc3cc2o1`, more than 50 µg/mL.
Still for that read-out and setting: in the case of `COCc1cc2cc3ccc(=O)oc3cc2o1` it was 50 µg/mL (≈ 217 µM); in that of `COCc1c2ccoc2c(OC)c2oc(=O)ccc12`, more than 50 µg/mL.
On the same count and under the same terms, under `Cc1ncc([N+](=O)[O-])n1CCO` [METRONIDAZOLE] stands 0.5 µg/mL (≈ 2.92 µM); under `CCCc1cc(=O)oc2cc3occc3cc12`, 12.5 µg/mL (≈ 54.8 µM).
With `CCCCOCc1cc2cc3ccc(=O)oc3cc2o1`, the minimum inhibitory concentration (MIC) in the assay with Helicobacter pylori worked out at 50 µg/mL (≈ 184 µM).
For the molecule `O=c1ccc2cc3ccoc3cc2o1` [PSORALEN], the minimum inhibitory concentration (MIC) in [1] is more than 64 µg/mL; against Nannizzia gypsea, more than 64 µg/mL; in the assay on Staphylococcus aureus, more than 64 µg/mL; in the assay with Helicobacter pylori, 6.25 µg/mL (≈ 33.6 µM); against Trichophyton rubrum, more than 64 µg/mL; against Micrococcus luteus, more than 64 µg/mL. Besides, the MIC (with Escherichia coli; in assay [2]; against Shigella flexneri; against Bacillus subtilis; with Candida albicans; in the assay with Pseudomonas aeruginosa) was more than 64 µg/mL throughout.
As to `COc1c2occc2c(S(=O)(=O)OC)c2ccc(=O)oc12`, in the assay with Helicobacter pylori, the minimal inhibitory concentration (MIC) was more than 50 µg/mL.
Take `Cc1coc2cc3oc(=O)ccc3cc12`: in the assay with Helicobacter pylori, the MIC amounted to 12.5 µg/mL (≈ 62.4 µM).
Still for that read-out and setting: under `COc1c2occc2c(CCl)c2ccc(=O)oc12` stands 25 µg/mL (≈ 94.5 µM); under `O=c1ccc2cc3ccoc3c(O)c2o1` [XANTHOTOXOL], more than 50 µg/mL.
On the same count and under the same terms, in the case of `O=Cc1cc(=O)oc2cc3occc3cc12` it was 1.56 µg/mL (≈ 7.28 µM); in that of `O=c1cc(CBr)c2cc3ccoc3cc2o1`, 1.56 µg/mL (≈ 5.59 µM); in that of `CCc1cc(=O)oc2cc3occc3cc12`, 6.25 µg/mL (≈ 29.2 µM).
The same measure, in the same setting: in the case of `CCN(CC)S(=O)(=O)c1c2ccoc2c(OC)c2oc(=O)ccc12` it was more than 50 µg/mL; in that of `CC(=O)OCc1cc2cc3ccc(=O)oc3cc2o1`, more than 50 µg/mL.
With `COc1c2occc2c(N)c2ccc(=O)oc12`, the minimal inhibitory concentration (MIC) in the assay with Helicobacter pylori came to 25 µg/mL (≈ 108 µM).
For `CCOC(=O)COc1c2occc2cc2ccc(=O)oc12`, the minimal inhibitory concentration (MIC) in the assay on Helicobacter pylori was more than 50 µg/mL.
In the case of `COc1c2occc2c(Br)c2ccc(=O)oc12`, the minimal inhibitory concentration (MIC) in the assay on Helicobacter pylori was more than 50 µg/mL.
On the same count and under the same terms, in the case of `CC(=O)Oc1c2occc2cc2ccc(=O)oc12` it was more than 50 µg/mL.
Regarding `O=c1ccc2cc3cc(Br)oc3cc2o1`, in the assay with Helicobacter pylori, the MIC came to 6.25 µg/mL (≈ 23.6 µM).
The same measure, in the same setting: under `O=c1cc(C(F)(F)F)c2cc3ccoc3cc2o1` stands 12.5 µg/mL (≈ 49.2 µM); under `COc1c2occc2c(/N=C/c2ccccc2)c2ccc(=O)oc12`, more than 50 µg/mL.
`COc1c2occc2c(S(=O)(=O)Nc2ccc([N+](=O)[O-])cc2)c2ccc(=O)oc12`: the minimal inhibitory concentration (MIC) with Helicobacter pylori was more than 50 µg/mL.
On the same count and under the same terms, in the case of `COc1ccc(NS(=O)(=O)c2c3ccoc3c(OC)c3oc(=O)ccc23)cc1` it was more than 50 µg/mL.
The same measure, in the same setting: in the case of `O=c1cc(CO)c2cc3ccoc3cc2o1` it was 0.78 µg/mL (≈ 3.61 µM).
As to `COc1c2occc2c([N+](=O)[O-])c2ccc(=O)oc12`, the MIC is more than 64 µg/mL in assay [1]; more than 64 µg/mL in the assay with Nannizzia gypsea; more than 64 µg/mL with Staphylococcus aureus; 1.56 µg/mL (≈ 5.97 µM) in the assay with Helicobacter pylori; more than 64 µg/mL in the assay with Trichophyton rubrum; more than 64 µg/mL in the assay with Micrococcus luteus. For the same molecule, the minimal inhibitory concentration (MIC) (with Escherichia coli; in assay [2]; against Shigella flexneri; against Bacillus subtilis; in the assay with Candida albicans; with Pseudomonas aeruginosa) was more than 64 µg/mL each time.
In the case of `O=c1ccc2cc3cc(Cl)oc3cc2o1`, the MIC in the assay on Helicobacter pylori is 6.25 µg/mL (≈ 28.3 µM).
Still for that read-out and setting: in the case of `COc1ccc(NCc2c3ccoc3c(OC)c3oc(=O)ccc23)cc1` it was 12.5 µg/mL (≈ 35.6 µM); in that of `O=c1ccc2cc3cc(CCl)oc3cc2o1`, more than 50 µg/mL.
Turning to `COc1c2occc2c(S(N)(=O)=O)c2ccc(=O)oc12`, the minimum inhibitory concentration (MIC) in the assay with Helicobacter pylori was more than 50 µg/mL.
For `O=c1ccc2c([N+](=O)[O-])c3ccoc3c(O)c2o1`, the MIC in the assay on Helicobacter pylori amounted to 25 µg/mL (≈ 101 µM).
The same measure, in the same setting: in the case of `O=C(O)COc1c2occc2cc2ccc(=O)oc12` it was more than 50 µg/mL; in that of `O=c1cc(-c2ccccc2)c2cc3ccoc3cc2o1`, 12.5 µg/mL (≈ 47.7 µM); in that of `CCN(CC)Cc1c2ccoc2c(OC)c2oc(=O)ccc12`, more than 50 µg/mL.
For `CCCOCc1c2ccoc2c(OC)c2oc(=O)ccc12`, the MIC in the assay on Helicobacter pylori was more than 50 µg/mL.
For the molecule `COc1c2occc2c(CNc2ccc([N+](=O)[O-])cc2)c2ccc(=O)oc12`, the MIC in the assay with Helicobacter pylori is more than 50 µg/mL.
